Only some compounds are listed: those with a hit (about 2.9% of all), similar ones and a draw of the others.
E-selectin induc = induces E-selectin expression in human endothelial cells; P16581; HUVEC E-selectin immunofluorescence imaging; normalized: neutral wells 0, TNF-alpha wells 100; activation, % at 7.58 µM; actives 0.37% (n = 260,000);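 active = mean E-selectin-positive cell signal at least 10% of the positive control, reached in at least 60% of replicates, without over 20% cell loss; inconclusive = no rule given, readout overlaps actives, possibly toxicity-flagged; inactive = the rest, including those meeting only one limit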
Target sequence (P16581 whole entry, looked up): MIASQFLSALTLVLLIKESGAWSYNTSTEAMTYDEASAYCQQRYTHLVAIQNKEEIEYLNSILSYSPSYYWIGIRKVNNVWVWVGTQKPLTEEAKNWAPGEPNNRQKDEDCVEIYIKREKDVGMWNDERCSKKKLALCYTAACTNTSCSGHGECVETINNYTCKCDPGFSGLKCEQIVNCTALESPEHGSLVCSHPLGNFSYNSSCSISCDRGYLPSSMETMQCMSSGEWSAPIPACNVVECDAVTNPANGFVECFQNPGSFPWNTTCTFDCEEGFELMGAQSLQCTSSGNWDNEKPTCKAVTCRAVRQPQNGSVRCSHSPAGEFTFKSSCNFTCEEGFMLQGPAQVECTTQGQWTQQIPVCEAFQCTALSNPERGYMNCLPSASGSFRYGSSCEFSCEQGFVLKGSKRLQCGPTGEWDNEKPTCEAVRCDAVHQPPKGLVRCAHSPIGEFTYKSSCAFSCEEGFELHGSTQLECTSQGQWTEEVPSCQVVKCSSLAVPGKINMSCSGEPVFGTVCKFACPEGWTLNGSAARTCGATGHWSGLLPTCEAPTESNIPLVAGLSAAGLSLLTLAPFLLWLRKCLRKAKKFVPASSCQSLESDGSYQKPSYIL
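Material: HUVEC primary endothelial cells; Amount: 3,000 cells per well; Dosing: single concentration; Medium: EGM-2 growth medium on 0.1% gelatin-coated wells; Read-out basis: percent E-selectin-positive cells; Signal: immunofluorescence imaging; Control set: TNF-alpha, DMSO.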
DENV2 CPE rescue = protects cells from dengue virus 2 cytopathic effect; DENV2-infected cells, cytopathic effect rescue, plate reader; CPE inhibition, % at 9.99 µM; actives 1.7% (n = 350,000); AID 651640; in the data active = CPE inhibition above about 20%, passing the limit was not always enough; inconclusive = no clear call, values can overlap the other calls; tested in BHK-21 cells;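 note: 0% = median of neutral control wells and 100% = median of positive control wells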
SIRT5 block = inhibitors of human sirtuin-5 desuccinylase. Q9NXA8. actives 1.1% (n = 330,000). Purified SirT5, succinyl-peptide AMC, trypsin-coupled fluorescence. inhibition, % at 15 µM; in the data active = inhibition above about 15%; inconclusive = no clear call, values can overlap the other calls
* marks the source's active call; other numbers are inactive results; u = inconclusive; x = no result shown; ! = not confirmed by another sample.

SMILES	E-selectin induc	DENV2 CPE rescue	SIRT5 block
CCCCN1CCN=C1Nc1ccccc1	0	-7	1
COc1cccc(CN(C)CC(=O)NCc2ccccc2Cl)c1	1	4	-6
O=C(OCc1ccccc1)c1cnc(Cl)c(Cl)c1	0	-1	2
COc1ccc(N(C(=O)c2snc(C(N)=O)c2N)C(C(=O)NCc2ccc(F)cc2)c2ccc(O)cc2)cc1 (centres undefined)	0	-9	6
COc1ccc(CN(C)C(C)C(=O)N(C)CC(=O)Nc2ccc(C)cc2)cc1F (centres undefined)	1	u	1
C[C@@H]1CN([C@H](C)CO)C(=O)c2cccc(NC(=O)C3CCOCC3)c2O[C@@H]1CN(C)Cc1ccc(C(=O)Nc2ccccc2N)cc1	2	47*	16*
COC(=O)CCCC[C@@H]1O[C@H](CCc2ccccc2)Cc2[nH][nH]c(=O)c21	0	u	1
COc1ccc(NC(=O)Nc2ccc3c(c2)C(=O)N([C@H](C)CO)C[C@H](C)[C@@H](CN(C)Cc2ccc(-c4ccccc4)cc2)O3)cc1	0	5	10
CC(C)(C)C(=O)N(Cc1ccc(Cl)cc1)Cc1cccnc1	x	3	-1
CC(=O)Nc1ccc(NC(=O)c2sc3nc4n(c(=O)c3c2C)CCCCC4)cc1	-1	-4	17*
N#CC1=C(SCC(=O)Nc2ccc(C(=O)O)cc2)NC(=O)CC1c1ccco1 (centres undefined)	x	-3	4
O=C(O)c1cnn(-c2nc(-c3cccc(F)c3)cs2)c1C(F)(F)F	x	1	-1
O=C(CC(Cc1ccccc1)c1ccco1)NCc1ccco1 (centres undefined)	1	1	-5
O=C(N/N=C/c1cccn1-c1ccc([N+](=O)[O-])cc1)c1cccnc1	1	116*	3
COc1ccc(NC(=O)CSc2nnc3ccc(-c4cccnc4)nn23)cc1OC	4	0	17*
COc1ccc(C2=C/C(=C\c3ccc(OC(C)=O)cc3)C(=O)O2)cc1	0	3	-4
CCCOc1ccc(C(=O)OCCN2CCCCC2)c(O)c1	13	2	-3
COCCNc1nc(NCc2cccc(OC)c2)c2sccc2n1	1	-4	1
CC(C)OC(=O)Cn1cc(C#N)c2ccccc21	x	-1	-4
COc1ccc(NC(=O)N(C)C[C@H]2Oc3ncc(C#CC(C)C)cc3C(=O)N([C@H](C)CO)C[C@@H]2C)cc1	0	-4	-3
COCCCNC(=O)C[C@H]1C[C@H](C(=O)N2CCCCC2)[C@@]2(CCc3ccccc3)c3[nH]c4ccc(Cl)cc4c3CCN2C1=O	-2	3	-2
O=C(CN1C(=O)COc2ccccc21)NNC(=O)Nc1ccccc1F	0	9	26*
CCOc1ccccc1N	x	23*	x
Cc1ccccc1NS(=O)(=O)c1ccc2c(c1)oc(=O)n2C	0	1	1
N#C[C@@H]1[C@H](c2ccccc2-c2ccccc2F)[C@H](CO)N1C(=O)C1CCC1	0	0	-1
SMILES	E-selectin induc	DENV2 CPE rescue	SIRT5 block
COc1ccccc1-n1c(SCC(=O)O)nc2c(sc(=S)n2-c2ccc(C)c(C)c2)c1=O	u	1	17*
O=C(COC(=O)/C=C/c1cccc(C(F)(F)F)c1)NCc1ccccc1	x	-6	x
CCN1CCN(c2nc3c(C)cccn3c(=O)c2/C=C(\C#N)S(=O)(=O)c2ccc(Cl)cc2)CC1	x	5	3
CCCC(=O)Nc1ccc2c(c1)C(=O)N(C)C[C@@H](OC)[C@H](C)CN(CCC)[C@@H](C)CO2	0	4	0
N#C/C(=C\c1ccccc1)C(=O)NCc1ccc(F)cc1	0	-4	0
COCCN1C(=O)COc2ccccc2C1C(=O)NCc1ccccc1 (centres undefined)	x	1	2
Cc1cccc(S(=O)(=O)N2CCCCN3[C@H](C2)[C@H](c2ccc(-c4ccccc4)cc2)[C@@H]3CO)c1	x	-11	1
O=C(C[C@@H]1CC[C@@H]2[C@H](COC[C@@H](O)CN2S(=O)(=O)c2ccc(F)cc2)O1)NCc1ccc(Cl)c(Cl)c1	0	29*	-1
C[C@@H]1CN([C@H](C)CO)C(=O)Cc2cc(NC(=O)Nc3ccc(F)cc3)ccc2O[C@H]1CN(C)S(=O)(=O)c1ccccc1	-3	12	7
Cc1ccc(NC(=O)CCc2nnc3ccc(N4CCN(C)CC4)nn23)cc1F	x	4	-4
COc1ccc(NC(=O)N2CC[C@@H]3[C@H]2c2cc(Br)ccc2N(C)[C@@H]3CO)cc1	0	-5	3
Cc1ccc(S(=O)(=O)Nc2ccc3c(c2)CC(=O)N([C@@H](C)CO)C[C@H](C)[C@@H](CN(C)Cc2ccncc2)O3)cc1	2	-1	3
C[C@@H]1CN([C@H](C)CO)C(=O)c2c(c3ccccc3n2C)-c2ccccc2CO[C@@H]1CN(C)Cc1ccc2c(c1)OCCN2C	0	11	16*
O=S(=O)(c1ccccc1)N1CC2(C1)[C@H](c1ccccc1)[C@H](CO)N2CCC(F)(F)F	0	-16	17*
CC(C)(C)Sc1ccc(/C=N/O)cc1[N+](=O)[O-]	0	-2	-1
CC(C)Oc1ccccc1OC1(C)CCN(Cc2ccc(OC(F)(F)F)cc2)C1 (centres undefined)	0	42*	1
O=C(c1ccccn1)N1CC(=O)N2[C@H](C1)[C@H](c1ccc(C#CCc3ccccc3)cc1)[C@@H]2CO	0	54*	1
COc1ccc(CNC(=O)c2nc(S(=O)(=O)Cc3ccccc3)ncc2Cl)cc1	0	1	21*
CO[C@@H]1CN(C)C(=O)c2ccc(NC(=O)c3cccc(F)c3)cc2OC[C@H](C)N(C)C[C@H]1C	0	37*	3
CCOc1ccc(/C=C2\SC(=S)N(NS(=O)(=O)c3ccc(C)cc3)C2=O)cc1OC	0	3	3
CCCNC(=O)N[C@H]1CC[C@@H](CCn2cc(-c3cccc(F)c3)nn2)O[C@H]1CO	1	56*	-2
CC1=NN(C(N)=S)C(=O)C1N=Nc1ccc(O)cc1 (centres undefined)	x	8	-2
FC(F)(F)c1cccc(NC(=S)N2CCN(c3ccccn3)CC2)c1	x	-11	-3
COc1cccc(CNC(=O)c2ccc(OC)c(S(=O)(=O)NC3CCCC3)c2)c1	1	-9	-6
CO[C@H]1CN(C)C(=O)c2cc(NC(=O)c3cccc(F)c3)ccc2OC[C@H](C)N(C)C[C@H]1C	0	-1	2
Cc1ccc(S(=O)(=O)N2C[C@H](O)COC[C@H]3O[C@@H](CC(=O)NCCCN(C)C)CC[C@@H]32)cc1	0	15	-1
CCOc1ccc(S(=O)(=O)c2c(C(=O)c3ccccc3)cnc3cc4c(cc23)OCCO4)cc1	0	3	-5
C[C@@H]1CN([C@@H](C)CO)C(=O)c2cc(NC(=O)CCC(F)(F)F)ccc2O[C@@H]1CN(C)S(=O)(=O)c1ccc(F)cc1	0	u	14
